{
  "source": "ChEMBL document CHEMBL1153722",
  "about": "“Design, synthesis, and characterization of peptide-based rab geranylgeranyl transferase inhibitors” (J Med Chem, 2009)",
  "note": "Peptide text beside a SMILES is read from it. * marks the point of attachment. Hydrocinnamoyl = O=C(CCc1ccccc1)*; Undecanoyl = CCCCCCCCCCC(=O)*; NHOH = ON*",
  "data": [
    {"target": "not listed separately", "assay": "Inhibition of rat recombinant Rab geranylgeranyltransferase iin presence of canine Rab7 and rat REP1 by NBD-FPP based continuous fluorimetric assay", "procedure,_shortened": "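Continuous fluorometric assay in 96/384-well format: 3 μM Rab7, 3 μM REP1, 9 μM NBD-FPP and 400 nM RabGGTase, with or without inhibitor. IC50 was calculated from three independent measurements.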", "units": {"IC50": "µM"}, "values": [
      {"compound": "O=C(CNC(=O)c1coc(-c2ccccc2)n1)N[C@@H](Cc1ccccc1)C(=O)N[C@@H](Cc1cn(Cc2ccccc2)cn1)C(=O)O", "IC50": "> 50"},
      {"compound": "Cc1nc(C(=O)NCC(=O)N[C@@H](Cc2ccccc2)C(=O)N[C@@H](Cc2cn(C(c3ccccc3)(c3ccccc3)c3ccccc3)cn2)C(=O)O)c(C)o1", "IC50": 46},
      {"compound": "CCCCCCCCCCC(=O)N[C@@H](Cc1ccc(O)cc1)C(=O)N[C@@H](Cc1c[nH]cn1)C(=O)N[C@@H](Cc1ccc(O)cc1)C(=O)NCCCCN", "IC50": 7.1},
      {"compound": "CN(C(=O)[C@H](Cc1c[nH]cn1)NC(=O)OCc1ccccc1OCc1ccccc1)[C@H](CN[C@@H](Cc1ccccc1)C(=O)O)Cc1ccc(O)cc1", "IC50": 19.3},
      {"compound": "CN(C(=O)[C@@H](Cc1c[nH]cn1)NC(=O)/C=C/c1ccc(-c2ccccc2)cc1)[C@H](CN[C@@H](Cc1ccc(O)cc1)C(=O)O)Cc1ccc(O)cc1", "IC50": 22.7},
      {"compound": "O=C(CNC(=O)[C@H](Cc1c[nH]cn1)NC(=O)c1coc(-c2ccccc2)n1)N[C@@H](Cc1c[nH]cn1)C(=O)O", "IC50": "> 50"},
      {"compound": "Cc1nc(C(=O)NCC(=O)N[C@@H](Cc2ccccc2)C(=O)N[C@@H](Cc2c[nH]cn2)C(=O)O)c(C)o1", "IC50": "> 50"},
      {"compound": "CCCCCCCCCCCOc1ccc(C(=O)N[C@@H](Cc2ccc(O)cc2)C(=O)N[C@@H](Cc2ccc(O)cc2)C(=O)N[C@@H](Cc2ccc(O)cc2)C(=O)NCCCCN)cc1", "IC50": 11.6},
      {"compound": "CCCCCCCCCCCOc1ccc(C(=O)N[C@@H](Cc2c[nH]cn2)C(=O)N[C@@H](Cc2c[nH]cn2)C(=O)N[C@@H](Cc2c[nH]cn2)C(=O)N(C)CCc2ccccn2)cc1", "IC50": 12.1},
      {"compound": "CCCCCCCCCCC(=O)N[C@@H](Cc1ccc(O)cc1)C(=O)N[C@@H](Cc1c[nH]cn1)C(=O)N[C@@H](Cc1ccc(O)cc1)C(=O)OC", "note": "(Undecanoyl-Tyr-His-Tyr-OMe)", "IC50": 3.9},
      {"compound": "CC(C)(C)OC(=O)n1cnc(C[C@H](NC(=O)[C@H](Cc2ccccc2)NC(=O)CNC(=O)c2coc(-c3ccccc3)n2)C(=O)O)c1", "IC50": "> 50"},
      {"compound": "O=C(CNC(=O)c1coc(-c2ccccc2)n1)N[C@@H](Cc1ccccc1)C(=O)N[C@@H](Cc1c[nH]cn1)C(=O)O", "IC50": 45},
      {"compound": "CCCCCc1ccc(CCC(=O)N[C@H](Cc2ccc(O)cc2)C(=O)N[C@@H](Cc2ccc(O)cc2)C(=O)N[C@@H](C[Si]2(C)CCCCC2)C(=O)O)cc1", "IC50": 19.1},
      {"compound": "CCC/C=C\\c1ccccc1/C=C/C(=O)N[C@H](Cc1c[nH]cn1)C(=O)N(C)[C@H](CN[C@H](Cc1ccccc1)C(=O)O)Cc1ccc(O)cc1", "IC50": 15.2},
      {"compound": "CCCCCCCCCCCOc1ccc(C(=O)N[C@@H](Cc2c[nH]cn2)C(=O)N[C@@H](Cc2c[nH]cn2)C(=O)N[C@@H](Cc2c[nH]cn2)C(=O)NCCCCN)cc1", "IC50": 24},
      {"compound": "O=C(CNC(=O)c1csc(-c2cccnc2)n1)N[C@@H](Cc1ccccc1)C(=O)N[C@@H](Cc1cn(C(c2ccccc2)(c2ccccc2)c2ccccc2)cn1)C(=O)O", "IC50": 37},
      {"compound": "O=C(CNC(=O)[C@H](Cc1c[nH]cn1)NC(=O)c1coc(-c2ccccc2)n1)N[C@@H](Cc1ccccc1)C(=O)O", "IC50": "> 50"},
      {"compound": "CCCCC(=O)N[C@@H](Cc1c[nH]cn1)C(=O)N[C@@H](Cc1ccccc1)C(=O)N[C@@H](Cc1ccc(O)cc1)CN(C)CCc1ccccn1", "IC50": "> 100"},
      {"compound": "CCCCCc1ccc(CCC(=O)N[C@H](Cc2ccc(O)cc2)C(=O)N[C@@H](Cc2ccc(O)cc2)C(=O)N[C@@H](Cc2ccccc2)C(=O)O)cc1", "IC50": 11},
      {"compound": "O=C(CNC(=O)c1csc(-c2cccnc2)n1)N[C@@H](Cc1ccccc1)C(=O)N[C@@H](Cc1c[nH]cn1)C(=O)O", "IC50": "> 50"},
      {"compound": "CCCCCc1ccc(CCC(=O)N[C@H](Cc2c[nH]cn2)C(=O)N(C)[C@H](CN[C@@H](Cc2ccccc2)C(=O)O)Cc2ccccc2)cc1", "IC50": 19},
      {"compound": "CCCCCCCCCCCCCCC(=O)N[C@@H](Cc1c[nH]cn1)C(=O)N[C@@H](Cc1ccccc1)C(=O)N[C@@H](Cc1ccc(O)cc1)CN(C)CCc1ccccn1", "IC50": 26},
      {"compound": "O=C(CNC(=O)c1csc(-c2cccs2)n1)N[C@@H](Cc1ccccc1)C(=O)N[C@@H](Cc1cn(C(c2ccccc2)(c2ccccc2)c2ccccc2)cn1)C(=O)O", "IC50": 36},
      {"compound": "O=C(CNC(=O)c1csc(-c2cccs2)n1)N[C@@H](Cc1ccccc1)C(=O)N[C@@H](Cc1c[nH]cn1)C(=O)O", "IC50": 41},
      {"compound": "CN(C(=O)[C@H](Cc1c[nH]cn1)NC(=O)OCc1ccccc1)[C@@H](Cc1ccccc1)C(=O)N[C@H](Cc1ccc(O)cc1)C(=O)NO", "IC50": 13.6},
      {"compound": "CN(C(=O)[C@@H](Cc1c[nH]cn1)NC(=O)OCc1ccccc1OCc1ccccc1)[C@H](CN[C@@H](Cc1ccccc1)C(=O)O)Cc1ccc(O)cc1", "IC50": 15.6},
      {"compound": "CCCCCCCCCCC(=O)N[C@@H](Cc1c[nH]cn1)C(=O)N[C@@H](Cc1c[nH]cn1)C(=O)N[C@@H](Cc1ccc(O)cc1)C(=O)NCCCCN", "IC50": 5.2}
    ]},
    {"species_on_record": "Rattus norvegicus", "assay": "Inhibition of rat recombinant Rab geranylgeranyltransferase at 100 uM in presence of canine Rab7 and rat REP1 NBD-FPP based continuous fluorimetric assay", "procedure,_shortened": "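Continuous fluorometric assay in 96/384-well format: 3 μM Rab7, 3 μM REP1, 9 μM NBD-FPP and 400 nM RabGGTase, with or without inhibitor. […] IC50 was calculated from three independent measurements.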", "units": {"inhibition": "%"}, "values": [
      {"compound": "CCOC(=O)[C@H](CCC(N)=O)NC(=O)[C@H](Cc1ccccc1)NC(=O)[C@H](C)NC(=O)CCc1ccccc1", "note": "(Hydrocinnamoyl-Ala-Phe-Gln-OEt)", "inhibition": 107},
      {"compound": "COc1ccc(NC(=O)[C@H](CCC(N)=O)NC(=O)[C@H](Cc2ccccc2)NC(=O)[C@H](CO)NC(=O)CCc2ccccc2)cc1", "inhibition": 101},
      {"compound": "COC(=O)[C@H](Cc1ccc(O)cc1)NC(=O)CNC(=O)[C@H](Cc1ccc(O)cc1)NC(=O)CCc1ccc(F)cc1", "inhibition": 90},
      {"compound": "O=C(CNC(=O)c1csc(-c2ccccc2)n1)N[C@@H](Cc1ccccc1)C(=O)N[C@@H](Cc1c[nH]cn1)C(=O)O", "inhibition": 70},
      {"compound": "CCCCCCCCCCCCCC(=O)OC[C@H](NC(=O)CNC(=O)[C@H](Cc1ccccc1)NC(=O)c1coc(-c2ccccc2)n1)C(=O)O", "inhibition": 38},
      {"compound": "CC(=O)Nc1cc(C(=O)N2CCC[C@H]2C(=O)N[C@@H](C(=O)N[C@@H](CCC(=O)O)C(=O)O)C(C)C)ccc1[N+](=O)[O-]", "inhibition": 95},
      {"compound": "CCCCCCCCCCCCCC(=O)N[C@@H](Cc1ccc(O)cc1)C(=O)N[C@@H](Cc1ccc(O)cc1)C(=O)N[C@@H](Cc1ccc(O)cc1)C(=O)Nc1ccc(N2CCOCC2)cc1", "inhibition": 94},
      {"compound": "NC(=O)CC[C@H](NC(=O)[C@H](Cc1ccccc1)NC(=O)CNC(=O)CCc1ccccc1)C(=O)Nc1ccc(F)cc1F", "inhibition": 93},
      {"compound": "CCCCCCCCCCCOc1ccc(C(=O)N[C@@H](Cc2ccc(O)cc2)C(=O)N[C@@H](Cc2ccc(O)cc2)C(=O)N[C@@H](Cc2ccc(O)cc2)C(=O)Nc2ccc(F)cc2F)cc1", "inhibition": 101},
      {"compound": "CCCCCCCCCCCOc1ccc(C(=O)N[C@@H](Cc2c[nH]cn2)C(=O)N[C@@H](Cc2c[nH]cn2)C(=O)N[C@@H](Cc2c[nH]cn2)C(=O)NCC(O)CO)cc1", "note": "(some centres undefined)", "inhibition": 37},
      {"compound": "CCCCCCCCCCC(=O)N[C@@H](Cc1c[nH]cn1)C(=O)N[C@@H](Cc1c[nH]cn1)C(=O)N[C@@H](CO)C(=O)NO", "note": "(Undecanoyl-His-His-Ser-{NHOH})", "inhibition": 78},
      {"compound": "O=C(N[C@@H](Cc1ccc(O)cc1)C(=O)N[C@@H](Cc1ccc(O)cc1)C(=O)N[C@@H](Cc1ccc(O)cc1)C(=O)O)OCc1ccccc1", "inhibition": 51},
      {"compound": "CC(C)C[C@H](NC(=O)[C@H](CO)NC(=O)[C@H](Cc1ccccc1)NC(=O)/C=C/c1ccc(F)cc1)C(=O)O", "inhibition": 71},
      {"compound": "CON(C)C(=O)[C@H](CC(C)C)NC(=O)[C@H](COC(C)(C)C)NC(=O)[C@H](Cc1ccccc1)NC(=O)/C=C/c1ccc(F)cc1", "inhibition": 94},
      {"compound": "CCCCCCCCCCC(=O)N[C@@H](Cc1ccc(O)cc1)C(=O)N[C@@H](Cc1c[nH]cn1)C(=O)N[C@@H](Cc1ccc(O)cc1)C(=O)OCCN", "inhibition": 61},
      {"compound": "CCCCCCCCCCC(=O)N[C@@H](Cc1c[nH]cn1)C(=O)N[C@@H](Cc1c[nH]cn1)C(=O)N[C@@H](CO)C(N)=O", "note": "(Undecanoyl-His-His-Ser-NH2)", "inhibition": 81},
      {"compound": "CC(C)C[C@H](NC(=O)/C=C/c1ccccc1)C(=O)N[C@@H](Cc1ccccc1)C(=O)N[C@@H](Cc1ccccc1)C(=O)O", "inhibition": 75},
      {"compound": "NC(=O)CC[C@H](NC(=O)[C@H](Cc1ccccc1)NC(=O)CNC(=O)CCc1ccccc1)C(=O)NNc1ccccc1", "inhibition": 75},
      {"compound": "C[C@@H](O)[C@H](NC(=O)/C=C/c1ccccc1)C(=O)N[C@@H](Cc1ccccc1)C(=O)N[C@@H](CCC(N)=O)C(=O)Nc1nccs1", "inhibition": 86},
      {"compound": "O=C(CNC(=O)[C@H](Cc1ccccc1)NC(=O)c1coc(-c2ccccc2)n1)N[C@@H](CO)C(=O)Nc1cncs1", "inhibition": 116},
      {"compound": "CON(C)C(=O)[C@H](CCC(N)=O)NC(=O)[C@H](Cc1ccccc1)NC(=O)[C@@H](NC(=O)/C=C/c1ccccc1)[C@@H](C)O", "inhibition": 80},
      {"compound": "CCCCCCCCCCCCCCCC(=O)N[C@@H](Cc1ccc(O)cc1)C(=O)N[C@@H](Cc1ccc(O)cc1)C(=O)N[C@@H](Cc1ccc(O)cc1)C(=O)OCCN", "inhibition": 110},
      {"compound": "O=C(CNC(=O)[C@H](Cc1ccccc1)NC(=O)c1coc(-c2ccccc2)n1)N[C@@H](CO)C(=O)O", "inhibition": 106},
      {"compound": "CCCCCCCCCCCCCCCC(=O)N[C@@H](Cc1ccc(O)cc1)C(=O)N[C@@H](Cc1ccc(O)cc1)C(=O)N[C@@H](Cc1ccc(O)cc1)C(=O)NCCCn1ccnc1", "inhibition": 85},
      {"compound": "NC(=O)CC[C@H](NC(=O)[C@H](Cc1ccccc1)NC(=O)[C@H](CO)NC(=O)CCc1ccccc1)C(=O)Nc1ccc(F)cc1F", "inhibition": 104},
      {"compound": "O=C(/C=C/c1ccc(F)cc1)N[C@@H](CO)C(=O)N[C@@H](Cc1ccccc1)C(=O)N[C@@H](CO)C(=O)O", "inhibition": 99},
      {"compound": "O=C(CNC(=O)[C@H](Cc1c[nH]cn1)NC(=O)OCc1ccccc1)N[C@@H](Cc1ccc(O)cc1)C(=O)Nc1nccs1", "inhibition": 82},
      {"compound": "COc1ccc(C[C@@H](C(=O)N(C)[C@@H](Cc2ccccc2)C(=O)O)N(C)C(=O)[C@@H](Cc2ccc(O)cc2)NC(=O)OCc2ccccc2)cc1", "inhibition": 25},
      {"compound": "C[C@H](NC(=O)[C@@H](NC(=O)c1ccc(-c2ccccc2)cc1)[C@@H](C)O)C(=O)N[C@@H](CCC(N)=O)C(=O)Nc1cccc(Br)n1", "inhibition": 77},
      {"compound": "C=CCCCCCCCCCOC(=O)[C@H](CC(C)C)NC(=O)[C@H](COC(C)(C)C)NC(=O)[C@H](Cc1ccccc1)NC(=O)CCc1ccccc1", "inhibition": 108},
      {"compound": "CC(C)(C)Oc1ccc(C[C@H](NC(=O)CNC(=O)[C@H](CCCCN)NC(=O)c2coc(-c3ccccc3)n2)C(=O)O)cc1", "inhibition": 93},
      {"compound": "C[C@@H](NC(=O)CCc1ccccc1)C(=O)N[C@@H](Cc1ccccc1)C(=O)N[C@@H](CCC(N)=O)C(=O)O", "inhibition": 111}
    ]}
  ]
}
